Assay results taken from ChEMBL document CHEMBL1129065, “Longimicins A-D: novel bioactive acetogenins from Asimina longifolia (annonaceae) and structure-activity relationships of asimicin type of annonaceous acetogenins” (1996).
Values after ≈ are worked out from the molar mass of the structure shown.

Experiments:
Assay type in all cases: functional
A549 = assay: Cytotoxicity concentration against human lung carcinoma A-549 cell line; conditions: read-out: ED50 (the source's name)
Method in brief: (§1)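 7-day MTT cytotoxicity assay in human tumor cells, run at the Purdue Cancer Center cell culture lab under standard protocols. Samples serially diluted and each concentration tested in duplicate. ED50 calculated from the averaged values per concentration. Adriamycin included as positive control in every experiment.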

A498 = assay: Cytotoxicity concentration against human kidney carcinoma A-498 cell line; conditions: read-out: ED50 (the source's name); method in brief: as §1
Artemia = assay: Lethal concentration required against bioactivity using brine shrimp lethality test
HT-29 = assay: Cytotoxicity concentration against human colon […] HT-29 cell line; conditions: read-out: ED50 (the source's name); method in brief: as §1
MCF7 = assay: Cytotoxicity concentration against human breast carcinoma MCF-7 cell line; conditions: read-out: ED50 (the source's name); method in brief: as §1
PC-3 = assay: Cytotoxicity concentration against human prostate […] PC-3 cell line; conditions: read-out: ED50 (the source's name); method in brief: as §1
MIA PaCa-2 = assay: Cytotoxicity concentration against human pancreatic carcinoma PaCa-2 cell line; conditions: read-out: ED50 (the source's name); method in brief: as §1
Culicidae = assay: Lethal concentration required against bioactivity using yellow fever mosquito larvae assay

SMILES | EC50 (A549) [µg/mL] | EC50 (A498) [µg/mL] | LC50 (Artemia) [µg/mL] | EC50 (HT-29) [µg/mL] | EC50 (MCF7) [µg/mL] | EC50 (PC-3) [µg/mL] | EC50 (MIA PaCa-2) [µg/mL] | LC50 (Culicidae) [µg/mL]
COc1cccc2c1C(=O)c1c(O)c3c(c(O)c1C2=O)C[C@@](O)(C(=O)CO)C[C@@H]3O[C@H]1C[C@H](N)[C@H](O)[C@H](C)O1 [DOXORUBICIN] | 0.0262 (≈ 0.0482 µM) | 0.0663 (≈ 0.122 µM) | 0.26 (≈ 0.478 µM) | 0.0494 (≈ 0.0909 µM) | 0.194 (≈ 0.357 µM) | 0.287 (≈ 0.528 µM) | 0.034 (≈ 0.0626 µM) | 
CCCCCCCCCCC(O)C1CCC(C2CCC(C(O)CCCCCCCC[C@H](O)CC3=C[C@@H](C)OC3=O)O2)O1 (stereo partly specified) [ASIMICIN] | 0.00843 (≈ 0.0142 µM) |  | 0.026 (≈ 0.0437 µM) |  | 0.852 (≈ 1.43 µM) |  |  | 3.04 (≈ 5.11 µM)
CCCCCCC[C@H]1CC[C@H](CCCC[C@@H](O)[C@H]2CC[C@H](CCC[C@H](O)[C@@H](O)CCCCCCCC3=C[C@H](C)OC3=O)O2)O1 [ASIMIN] |  |  | 0.0046 (≈ 0.00738 µM) |  |  |  |  | 
CCCCCCCCCCCC[C@@H](O)[C@H]1CC[C@H]([C@H]2CC[C@H]([C@H](O)CCCCCC[C@@H](O)CC3=C[C@H](C)OC3=O)O2)O1 | 0.143 (≈ 0.24 µM) | 0.064 (≈ 0.108 µM) | 7.34 (≈ 12.3 µM) | 0.00332 (≈ 0.00558 µM) | 0.0154 (≈ 0.0259 µM) | 2.2 (≈ 3.7 µM) | 0.0792 (≈ 0.133 µM) | 30.4 (≈ 51.1 µM)
CCCCCCCCCC[C@@H](O)[C@H]1CC[C@H]([C@H]2CC[C@H]([C@H](O)CCCCCCCC[C@@H](O)CC3=C[C@H](C)OC3=O)O2)O1 [PARVIFLORIN] |  |  | 0.088 (≈ 0.148 µM) | 0.549 (≈ 0.923 µM) | 1.72 (≈ 2.89 µM) |  |  | 
CCCCCCCCCCCC[C@@H](O)[C@H]1CC[C@H]([C@H]2CC[C@H]([C@H](O)CC[C@H](O)CCCCCCCC3=C[C@H](C)OC3=O)O2)O1 | 0.000493 (≈ 0.000791 µM) | 0.0353 (≈ 0.0567 µM) | 4.58 (≈ 7.35 µM) | 0.0116 (≈ 0.0186 µM) | 0.215 (≈ 0.345 µM) | 0.000242 (≈ 0.000388 µM) |  | 8.29 (≈ 13.3 µM)
CCCCCCCCCCCCCC[C@@H](O)[C@H]1CC[C@H]([C@H]2CC[C@H]([C@H](O)CCCCCC[C@@H](O)CC3=C[C@H](C)OC3=O)O2)O1 | 0.295 (≈ 0.474 µM) | 0.544 (≈ 0.873 µM) | 18.7 (≈ 30 µM) | 0.525 (≈ 0.843 µM) | 0.889 (≈ 1.43 µM) | 0.0701 (≈ 0.113 µM) | 0.0173 (≈ 0.0278 µM) | 141 (≈ 226 µM)
CCCCCCCCCCCCCC[C@@H](O)[C@H]1CC[C@H]([C@H]2CC[C@H]([C@H](O)CCCC[C@@H](O)CC3=C[C@H](C)OC3=O)O2)O1 | 0.455 (≈ 0.765 µM) | 0.127 (≈ 0.213 µM) | 9.42 (≈ 15.8 µM) | 1 (≈ 1.68 µM) | 0.088 (≈ 0.148 µM) | 2.96 (≈ 4.98 µM) | 1.09 (≈ 1.83 µM) | 75.7 (≈ 127 µM)
